This note sets out measurements from ChEMBL document CHEMBL1154887, “Pycnanthulignenes A-D, antimicrobial cyclolignene derivatives from the roots of Pycnanthus angolensis” (2010).

In brackets after ≈: the same amount, converted by molar mass. Some results are limits rather than exact numbers.

Experiment [1] has as its system Salmonella enterica. Description: Antibacterial activity against chloramphenicol-resistant Salmonella typhi LMP 706 after 24 hrs by microbroth dilution method. Format: functional. In short, it runs like this:
(§1)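 For MMC, wells with no colour change after the INT step of the microbroth dilution assay were subcultured onto MHA agar and incubated at 37 °C for 24 h. MMC is the lowest concentration giving no growth after subculture. The assay was repeated three times.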

Experiment [2] deals with Klebsiella pneumoniae. As to the kind of experiment: Antibacterial activity against beta ampicillin resistant Klebsiella pneumoniae LMP 803 after 24 hrs by microbroth dilution method. The format is functional. In outline:
as §1

Experiment [3] has as its system Candida albicans. Description: Antifungal activity against Candida albicans LMP 709U after 24 hrs by microbroth dilution method. The format is functional. In outline:
(§2)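 Minimal microbicidal concentration taken after the microbroth dilution MIC assay. MMC is the lowest concentration giving no growth after subculture.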

Experiment [4] relates to Microsporum audouinii. Description: Antifungal activity against Microsporum audouinii LMP 725D after 24 hrs by microbroth dilution method. The format is functional. In short, it runs like this: as §2
Experiment [5] concerns Pseudomonas aeruginosa. Description: Antibacterial activity against beta carbenicillin resistant Pseudomonas aeruginosa LMP 804 after 24 hrs by microbroth dilution method. Format: functional. In outline:
as §1

Experiment [6] deals with Citrobacter freundii. Description: Antibacterial activity against chloramphenicol-resistant Citrobacter freundii LMP 802 after 24 hrs by microbroth dilution method. The format is functional. In outline: as §1
In general terms: In broth dilution the organism is exposed to a series of concentrations in liquid medium.

Experiment [7] has as its system Escherichia coli. As to the kind of experiment: Antibacterial activity against beta lactamase positive Escherichia coli LMP 701 after 24 hrs by microbroth dilution method. Format: functional. In outline:
as §2

The subject of experiment [8] is Shigella dysenteriae. Description: Antibacterial activity against beta lactamase positive Shigella dysenteriae LMP 606 after 24 hrs by microbroth dilution method. Format: functional. In short, it runs like this:
as §1

The subject of experiment [9] is Escherichia coli. Description: Antibacterial activity against beta lactamase positive Escherichia coli LMP 701 after 30 mins by microbroth dilution method. The format is functional. In short, it runs like this:
(§3)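 Microbroth dilution, run three times. After incubation, 0.2 mg/mL p-iodonitrotetrazolium chloride was added and plates were held 30 min at 37 °C. Viable cells reduce the yellow dye to pink. MIC is the lowest concentration that prevented the colour change and gave complete growth inhibition.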

The subject of experiment [10] is Candida albicans. As to the kind of experiment: Antifungal activity against Candida albicans LMP 709U […] by microbroth dilution method. Format: functional. In short, it runs like this: as §3
Experiment [11] deals with Microsporum audouinii. Description: Antifungal activity against Microsporum audouinii LMP 725D after 30 mins by microbroth dilution method. Format: functional. In outline: as §3
Experiment [12] deals with Staphylococcus aureus. Description: Antibacterial activity against methicillin-resistant Staphylococcus aureus LMP 805 after 30 mins by microbroth dilution method. The format is functional. In short, it runs like this:
(§4)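 Microbroth dilution MIC, done in three independent repeats. After incubation, 0.2 mg/mL p-iodonitrotetrazolium chloride was added and plates were held at 37 °C for 30 min. Viable cells reduce the yellow dye to pink.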

For experiment [13], the system named is Salmonella enterica. As to the kind of experiment: Antibacterial activity against chloramphenicol-resistant Salmonella typhi LMP 706 after 30 mins by microbroth dilution method. Format: functional, Salmonella enterica subsp. enterica serovar Typhi. In short, it runs like this: as §4
Experiment [14] relates to Klebsiella pneumoniae. Description: Antibacterial activity against beta ampicillin resistant Klebsiella pneumoniae LMP 803 after 30 mins by microbroth dilution method. Format: functional. In short, it runs like this:
as §4

Experiment [15] relates to Pseudomonas aeruginosa. As to the kind of experiment: Antibacterial activity against beta carbenicillin resistant Pseudomonas aeruginosa LMP 804 after 30 mins by microbroth dilution method. The format is functional. In short, it runs like this: as §4
Experiment [16] deals with Citrobacter freundii. As to the kind of experiment: Antibacterial activity against chloramphenicol-resistant Citrobacter freundii LMP 802 after 30 mins by microbroth dilution method. Format: functional. In outline: as §4
Experiment [17] has as its system Shigella dysenteriae. Description: Antibacterial activity against beta lactamase positive Shigella dysenteriae LMP 606 after 30 mins by microbroth dilution method. Format: functional. In outline:
as §4

In experiment [18] the test system is Staphylococcus aureus. Description: Antibacterial activity against methicillin-resistant Staphylococcus aureus LMP 805 after 24 hrs by microbroth dilution method. The format is functional. In outline:
as §1

The mark [19] stands for this setting: Salmonella enterica subsp. enterica serovar Typhi.

Turning to NYSTATIN, the MMC in the experiment with Salmonella enterica [1] (setting [19]) amounted to 19.5 µg/mL; in the experiment on Klebsiella pneumoniae [2], 19.5 µg/mL; with Candida albicans [3], 9.8 µg/mL; in the experiment with Microsporum audouinii [4] it was 9.8 µg/mL; in the experiment with Pseudomonas aeruginosa [5] it was 19.5 µg/mL; with Citrobacter freundii [6], 9.8 µg/mL. The MMC with Escherichia coli [7] and in the experiment with Shigella dysenteriae [8] was 9.8 µg/mL each time.

Take `COc1cc2c(cc1OC)[C@H](c1ccc(O)cc1)[C@@H](C)C(C)=C2` [PYCNANTHULIGNENE A]: the MIC against Escherichia coli [9] (LMP 701, 0.5 h) was 19.5 µg/mL (≈ 62.8 µM); against Candida albicans [10] it was 19.5 µg/mL (≈ 62.9 µM); with Microsporum audouinii [11] (0.5 h) it was 39.1 µg/mL (≈ 126 µM); in the experiment with Staphylococcus aureus [12] (LMP 805, 0.5 h) it was 9.76 µg/mL (≈ 31.4 µM); with Salmonella enterica [13] (LMP 706, 0.5 h), 19.5 µg/mL (≈ 62.9 µM); against Klebsiella pneumoniae [14] (LMP 803, 0.5 h), 78.1 µg/mL (≈ 252 µM). Further, the minimal inhibitory concentration (MIC) against Pseudomonas aeruginosa [15] (LMP 804, 0.5 h) came out at 78.1 µg/mL (≈ 252 µM); against Citrobacter freundii [16] (LMP 802, 0.5 h), 39.1 µg/mL (≈ 126 µM); in the experiment with Shigella dysenteriae [17] (LMP 606, 0.5 h) it was 39.1 µg/mL (≈ 126 µM). Also, the MMC in the experiment on Klebsiella pneumoniae [2] was above 78.12 µg/mL; in the experiment with Candida albicans [3], 39.06 µg/mL; in the experiment on Microsporum audouinii [4] it was 78.12 µg/mL; with Pseudomonas aeruginosa [5] it was above 78.12 µg/mL; with Escherichia coli [7], 39.1 µg/mL; in the experiment with Shigella dysenteriae [8], 78.1 µg/mL. In the experiment with Staphylococcus aureus [18], the MMC was found to be 19.53 µg/mL.

Regarding GENTAMICIN, the MIC against Escherichia coli [9] was 4.88 µg/mL; in the experiment on Microsporum audouinii [11] it was 4.88 µg/mL; against Staphylococcus aureus [12], 4.88 µg/mL; with Salmonella enterica [13] (setting [19]), 9.76 µg/mL; with Klebsiella pneumoniae [14] it was 19.5 µg/mL; with Pseudomonas aeruginosa [15], above 9.76 µg/mL. For the same compound, the minimum inhibitory concentration (MIC) in the experiment on Citrobacter freundii [16] and in the experiment with Shigella dysenteriae [17] was 4.88 µg/mL in each case.

As to `COc1ccc(-c2c(C)c(C)cc3cc4c(cc23)OCO4)cc1` [PYCNANTHULIGNENE C], the minimal inhibitory concentration (MIC) was determined as 19.5 µg/mL (≈ 63.7 µM) against Escherichia coli [9] (LMP 701, 0.5 h); 19.5 µg/mL (≈ 63.7 µM) in the experiment on Candida albicans [10]; 39.1 µg/mL (≈ 127 µM) against Microsporum audouinii [11] (0.5 h); 19.5 µg/mL (≈ 63.7 µM) with Staphylococcus aureus [12] (LMP 805, 0.5 h); 39.1 µg/mL (≈ 127 µM) in the experiment on Salmonella enterica [13] (LMP 706, 0.5 h); 78.1 µg/mL (≈ 255 µM) with Klebsiella pneumoniae [14] (LMP 803, 0.5 h). The MIC is above 78.1 µg/mL in the experiment with Pseudomonas aeruginosa [15] (LMP 804, 0.5 h); 39.1 µg/mL (≈ 127 µM) with Citrobacter freundii [16] (LMP 802, 0.5 h); 39.1 µg/mL (≈ 128 µM) against Shigella dysenteriae [17] (LMP 606, 0.5 h). For the same compound, the MMC in the experiment on Salmonella enterica [1] was 78.12 µg/mL; in the experiment with Klebsiella pneumoniae [2] it was above 78.1 µg/mL; in the experiment with Candida albicans [3], 39.06 µg/mL; in the experiment on Microsporum audouinii [4], 78.1 µg/mL; in the experiment with Pseudomonas aeruginosa [5], above 78.12 µg/mL; in the experiment with Citrobacter freundii [6] it was 78.12 µg/mL. Moreover, the MMC is 78.1 µg/mL in the experiment with Escherichia coli [7], above 78.1 µg/mL in the experiment with Shigella dysenteriae [8] and 39.1 µg/mL in the experiment on Staphylococcus aureus [18].

What is called MIC is the lowest concentration that inhibits growth of the organism. Read a high MIC as a need for much substance.
